{
  "source": "ChEMBL document CHEMBL1123710",
  "about": "“Molecular structure of the dihydropyridazinone cardiotonic 1,3-dihydro-3,3-dimethyl-5-(1,4,5,6-tetrahydro-6-oxo-pyridazinyl)- 2H-indol-2-one, a potent inhibitor of cyclic AMP phosphodiesterase” (1987)",
  "key": {"Canis familiaris [1]": {"tested_on": "Canis familiaris", "test": "Percent increase in heart rate (HR) in anesthetized dogs was determined", "type": "functional, Canis lupus familiaris"}, "Canis familiaris [2]": {"tested_on": "Canis familiaris", "test": "Myocardial contractility was determined after intravenous administration in phenobarbital-anesthetized dogs", "type": "functional", "conditions": "Canis lupus familiaris, Myocardium", "outline": "(§1)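 Dogs under anesthesia; Walton-Brodie strain-gauge arch sutured to right ventricle, tension set at 50 g. Increasing iv doses via femoral vein at 5-min intervals, peak responses recorded; vehicle injections tested. Inotropic ED50 by linear regression, mean ± SEM. Preload/afterload independence confirmed with dextran bolus and aortic compression.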"}, "Canis familiaris [3]": {"tested_on": "Canis familiaris", "test": "Percent decrease in mean arterial blood pressure (MAP) was determined in anesthetized dogs", "type": "functional, Canis lupus familiaris", "outline": "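Femoral arterial pressure in anesthetized dogs via heparin-filled catheter and pressure transducer; baseline MAP 99 ± 3 mmHg. Escalating iv doses via femoral vein every 5 min, peak responses taken. Value is percent change in mean arterial pressure at the inotropic ED50 dose.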"}, "Canis familiaris [4]": {"tested_on": "Canis familiaris", "test": "Myocardial contractility was determined after intravenous administration in phenobarbital-anesthetized dogs (n=4).", "type": "functional", "conditions": "Canis lupus familiaris, Myocardium", "outline": "as §1"}, "Canis familiaris [5]": {"tested_on": "Canis familiaris", "test": "Myocardial contractility was determined after intravenous administration in phenobarbital anesthetized dogs (n=4).", "type": "functional", "conditions": "Canis lupus familiaris, Myocardium", "outline": "as §1"}},
  "data": [
    {"smiles": "CC1(C)C(=O)Nc2ccc(-c3ccc(O)nn3)cc21", "values": [
      {"measurement": "Increase", "setting": "Canis familiaris [1]", "result": 24, "unit": "%"},
      {"measurement": "ED50", "setting": "Canis familiaris [2]", "result": 7.4, "unit": "µg/kg"},
      {"measurement": "Decrease", "setting": "Canis familiaris [3]", "result": 18, "unit": "%"}
    ]},
    {"smiles": "CC1CC(=O)NN=C1c1ccc2c(c1)C(C)(C)C(=O)N2", "note": "(configuration not stated)", "values": [
      {"measurement": "Increase", "setting": "Canis familiaris [1]", "result": 20, "unit": "%"},
      {"measurement": "ED50", "setting": "Canis familiaris [4]", "result": 3.6, "unit": "µg/kg"},
      {"measurement": "Decrease", "setting": "Canis familiaris [3]", "result": 31, "unit": "%"}
    ]},
    {"smiles": "CC1(C)C(=O)Nc2ccc(C3=NNC(=O)CC3)cc21", "note": "[INDOLIDAN]", "values": [
      {"measurement": "Increase", "setting": "Canis familiaris [1]", "result": 12, "unit": "%"},
      {"measurement": "ED50", "setting": "Canis familiaris [4]", "result": 6.8, "unit": "µg/kg"},
      {"measurement": "Decrease", "setting": "Canis familiaris [3]", "result": 15, "unit": "%"}
    ]},
    {"smiles": "Cc1cc(O)nnc1-c1ccc2c(c1)C(C)(C)C(=O)N2", "values": [
      {"measurement": "Increase", "setting": "Canis familiaris [1]", "result": 15, "unit": "%"},
      {"measurement": "ED50", "setting": "Canis familiaris [5]", "result": 32.6, "unit": "µg/kg"},
      {"measurement": "Decrease", "setting": "Canis familiaris [3]", "result": 20, "unit": "%"}
    ]}
  ]
}
